Measurements published in ChEMBL document CHEMBL3593234, “Lanostane Triterpenes from the Tibetan Medicinal Mushroom Ganoderma leucocontextum and Their Inhibitory Effects on HMG-CoA Reductase and α-Glucosidase” (J Nat Prod, 2015).

Experiments:
[1] = molecular target: T1, 3-hydroxy-3-methylglutaryl-coenzyme A reductase (Homo sapiens, UniProt P04035); assay: Inhibition of HMG-CoA reductase (unknown origin)
T1 sequence (P04035 whole entry): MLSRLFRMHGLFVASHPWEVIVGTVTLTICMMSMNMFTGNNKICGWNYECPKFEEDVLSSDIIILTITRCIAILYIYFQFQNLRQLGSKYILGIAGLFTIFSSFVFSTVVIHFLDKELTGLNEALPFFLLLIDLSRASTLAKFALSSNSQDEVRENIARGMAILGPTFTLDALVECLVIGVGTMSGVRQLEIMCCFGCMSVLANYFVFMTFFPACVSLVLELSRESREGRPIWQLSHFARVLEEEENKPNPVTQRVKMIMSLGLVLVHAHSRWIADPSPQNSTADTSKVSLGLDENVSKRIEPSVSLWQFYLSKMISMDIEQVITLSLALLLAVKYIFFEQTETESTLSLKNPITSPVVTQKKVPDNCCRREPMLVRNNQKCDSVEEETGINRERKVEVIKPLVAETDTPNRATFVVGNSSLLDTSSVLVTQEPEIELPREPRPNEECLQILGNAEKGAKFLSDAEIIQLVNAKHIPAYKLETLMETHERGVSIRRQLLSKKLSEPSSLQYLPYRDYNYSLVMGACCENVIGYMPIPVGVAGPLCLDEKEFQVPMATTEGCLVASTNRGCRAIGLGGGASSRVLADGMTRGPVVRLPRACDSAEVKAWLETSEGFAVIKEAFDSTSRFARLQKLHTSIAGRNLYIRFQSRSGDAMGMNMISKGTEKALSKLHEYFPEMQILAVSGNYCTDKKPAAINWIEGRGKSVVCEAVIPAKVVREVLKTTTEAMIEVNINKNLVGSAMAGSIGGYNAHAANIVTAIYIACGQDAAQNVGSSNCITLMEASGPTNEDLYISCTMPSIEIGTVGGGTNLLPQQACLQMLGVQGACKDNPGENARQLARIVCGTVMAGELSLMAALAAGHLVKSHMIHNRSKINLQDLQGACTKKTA
Method in brief: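 Pig liver microsomal enzyme (about 4 U/mL final), colorimetric. Compounds at 2.5–80 μM final with HMG-CoA (200 μM final) in 0.1 mol/L potassium phosphate pH 7.0 (3.5 mmol/L EDTA, 10 mmol/L DTT, 0.1 g/L BSA). Preincubated 5 min at 37 °C, then NADPH (100 μM final) added for 15 min at 37 °C. A340 read; % inhibition against enzyme-free blanks and compound-free controls.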

[2] = Inhibition of alpha-glucosidase (unknown origin); parameters: species or system Homo sapiens
Method in brief: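 Baker's yeast enzyme with phosphate buffer; absorbance read at 405 nm. Compound-free controls and enzyme-free blanks used. % inhibition = [(ODcontrol − ODcontrol blank) − (ODtest − ODtest blank)]/(ODcontrol − ODcontrol blank) × 100.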

[3] = molecular target: T2, 3-hydroxy-3-methylglutaryl-coenzyme A reductase (Sus scrofa, UniProt Q1W675); assay: Inhibition of pig liver microsomes HMG-CoA reductase incubated for 5 mins in using HMG-CoA and NADPH by colorimetric method
T2 sequence (Q1W675 whole entry): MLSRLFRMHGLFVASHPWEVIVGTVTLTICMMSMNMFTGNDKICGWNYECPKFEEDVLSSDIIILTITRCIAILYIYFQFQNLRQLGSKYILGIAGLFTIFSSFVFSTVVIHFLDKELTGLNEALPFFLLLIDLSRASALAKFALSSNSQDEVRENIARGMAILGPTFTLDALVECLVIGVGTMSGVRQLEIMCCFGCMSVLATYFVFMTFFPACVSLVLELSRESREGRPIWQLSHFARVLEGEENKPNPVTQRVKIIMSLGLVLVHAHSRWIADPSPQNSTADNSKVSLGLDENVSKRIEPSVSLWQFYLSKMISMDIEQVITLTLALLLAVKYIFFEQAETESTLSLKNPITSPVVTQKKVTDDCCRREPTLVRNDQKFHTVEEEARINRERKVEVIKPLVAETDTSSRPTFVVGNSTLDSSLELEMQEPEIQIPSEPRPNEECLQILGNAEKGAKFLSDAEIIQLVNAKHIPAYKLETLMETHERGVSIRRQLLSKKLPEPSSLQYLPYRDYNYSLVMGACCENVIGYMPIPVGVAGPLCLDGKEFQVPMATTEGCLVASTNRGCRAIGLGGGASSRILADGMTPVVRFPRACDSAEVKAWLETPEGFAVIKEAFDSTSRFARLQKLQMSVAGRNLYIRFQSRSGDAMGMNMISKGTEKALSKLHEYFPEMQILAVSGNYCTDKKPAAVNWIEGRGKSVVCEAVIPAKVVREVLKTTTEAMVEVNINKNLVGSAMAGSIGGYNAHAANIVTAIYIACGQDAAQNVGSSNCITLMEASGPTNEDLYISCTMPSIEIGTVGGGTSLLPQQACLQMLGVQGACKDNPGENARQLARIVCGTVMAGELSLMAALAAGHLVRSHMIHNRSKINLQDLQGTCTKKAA
Method in brief: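 Pig liver microsomal HMG-CoA reductase at about 4 U/mL final, with compound at 2.5–80 μM final and 200 μM HMG-CoA. Buffer was 0.1 mol/L potassium phosphate pH 7.0 with EDTA, dithiothreitol and BSA. After 5 min at 37 °C, 100 μM NADPH was added for 15 min at 37 °C. Absorbance was read at 340 nm, with percent inhibition from blank-corrected OD.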

[4] = Inhibition of Baker's yeast alpha-glucosidase; parameters: species or system Saccharomyces cerevisiae
Method in brief: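 Baker's yeast α-glucosidase assay read by absorbance at 405 nm. Control wells got phosphate buffer instead of compound, and blanks got buffer instead of enzyme. Percent inhibition was calculated from blank-corrected OD of test versus control wells.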

[5] = Inhibition of alpha-glucosidase in rat intestinal mucosa pre-incubated for 40 mins using p-nitrophenyl-alpha-D-glucopyranoside substrate; assay type: tissue-based
Method in brief: (§1)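 Rat intestinal mucosa powder (1.0 g) was suspended in 3 mL 0.9% saline and sonicated at 4 °C (12 × 30 s), then spun at 10000g, 4 °C, 30 min; the supernatant served as enzyme. Compound in DMSO was mixed with substrate (maltose, sucrose or p-nitrophenyl-α-D-glucopyranoside) in 0.1 M phosphate buffer pH 6.9 and preincubated 40 min. Glucose was read by GOD kit at 550 nm, with blank-corrected percent inhibition.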

[6] = molecular target: Sucrase-isomaltase, intestinal (Rattus norvegicus, UniProt P23739); assay: Inhibition of sucrase in rat intestinal mucosa pre-incubated for 40 mins using sucrose substrate; assay type: tissue-based; method in brief: as §1
Sequence of Sucrase-isomaltase, intestinal (P23739 1-1013 limits assumed): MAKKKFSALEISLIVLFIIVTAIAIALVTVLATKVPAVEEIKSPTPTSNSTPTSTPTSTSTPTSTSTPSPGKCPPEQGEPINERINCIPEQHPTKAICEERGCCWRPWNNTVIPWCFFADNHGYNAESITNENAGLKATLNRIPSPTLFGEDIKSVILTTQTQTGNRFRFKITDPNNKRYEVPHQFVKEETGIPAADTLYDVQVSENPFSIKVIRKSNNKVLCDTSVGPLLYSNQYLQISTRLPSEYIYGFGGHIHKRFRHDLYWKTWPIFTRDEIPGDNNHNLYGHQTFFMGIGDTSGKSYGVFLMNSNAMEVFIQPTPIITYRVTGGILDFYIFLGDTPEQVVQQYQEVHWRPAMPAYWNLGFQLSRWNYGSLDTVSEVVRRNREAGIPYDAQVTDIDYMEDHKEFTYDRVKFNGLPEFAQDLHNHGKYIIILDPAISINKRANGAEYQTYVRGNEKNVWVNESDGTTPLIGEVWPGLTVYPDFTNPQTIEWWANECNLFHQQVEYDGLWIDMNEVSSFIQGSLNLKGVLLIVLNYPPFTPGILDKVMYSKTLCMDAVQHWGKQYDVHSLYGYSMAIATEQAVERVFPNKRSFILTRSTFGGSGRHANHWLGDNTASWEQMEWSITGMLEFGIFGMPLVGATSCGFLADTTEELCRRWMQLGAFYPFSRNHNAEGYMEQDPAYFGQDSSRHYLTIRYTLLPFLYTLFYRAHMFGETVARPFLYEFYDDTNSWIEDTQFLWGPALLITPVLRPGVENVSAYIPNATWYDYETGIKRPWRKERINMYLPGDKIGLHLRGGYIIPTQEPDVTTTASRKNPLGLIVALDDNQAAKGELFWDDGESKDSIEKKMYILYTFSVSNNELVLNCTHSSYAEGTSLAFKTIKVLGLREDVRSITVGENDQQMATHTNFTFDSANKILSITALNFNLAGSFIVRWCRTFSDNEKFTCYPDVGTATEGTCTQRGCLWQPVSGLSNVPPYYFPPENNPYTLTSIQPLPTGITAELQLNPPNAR
Sequence of Sucrase-isomaltase, intestinal (P23739 1014-1841 limits assumed): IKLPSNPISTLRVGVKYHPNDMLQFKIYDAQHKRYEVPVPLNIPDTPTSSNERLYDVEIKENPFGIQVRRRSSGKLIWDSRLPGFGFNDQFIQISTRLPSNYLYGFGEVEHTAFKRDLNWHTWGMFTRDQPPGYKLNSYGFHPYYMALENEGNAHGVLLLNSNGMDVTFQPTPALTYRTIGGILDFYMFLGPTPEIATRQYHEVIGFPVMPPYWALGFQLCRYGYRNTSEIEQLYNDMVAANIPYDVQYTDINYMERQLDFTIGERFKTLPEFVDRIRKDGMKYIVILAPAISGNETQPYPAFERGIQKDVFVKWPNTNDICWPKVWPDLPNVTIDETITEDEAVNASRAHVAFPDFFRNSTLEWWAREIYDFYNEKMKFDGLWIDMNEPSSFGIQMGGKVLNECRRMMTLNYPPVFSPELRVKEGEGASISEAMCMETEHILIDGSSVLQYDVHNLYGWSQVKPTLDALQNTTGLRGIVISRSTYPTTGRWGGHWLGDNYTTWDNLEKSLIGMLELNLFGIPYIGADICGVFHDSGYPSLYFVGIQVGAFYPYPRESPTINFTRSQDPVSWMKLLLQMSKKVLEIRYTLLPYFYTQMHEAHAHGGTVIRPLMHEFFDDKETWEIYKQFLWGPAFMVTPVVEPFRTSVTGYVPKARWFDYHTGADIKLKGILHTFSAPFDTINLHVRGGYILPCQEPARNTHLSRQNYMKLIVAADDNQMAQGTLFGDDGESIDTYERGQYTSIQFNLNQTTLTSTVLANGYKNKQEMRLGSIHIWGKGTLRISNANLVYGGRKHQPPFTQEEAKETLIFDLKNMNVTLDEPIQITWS

K562 = assay: Cytotoxicity against human K562 cells by MTT method; assay type: functional, cell-based; conditions: Homo sapiens, K562
PC-3 = assay: Cytotoxicity against human PC3 cells by MTT method; assay type: functional, cell-based; conditions: Homo sapiens, PC-3

C/C(=C\CC[C@@H](C)[C@H]1C[C@H](O)[C@@]2(C)C3=CC[C@H]4C(C)(C)C(=O)CC[C@]4(C)C3=CC[C@]12C)C(=O)O
IC50 [1]: 21.7 µM

C/C(=C\CC[C@@H](C)[C@H]1CC[C@@]2(C)C3=C(CC[C@]12C)[C@@]1(C)CC[C@H](O)C(C)(C)[C@@H]1CC3=O)C(=O)O
IC50 [1]: 22.3 µM

C/C(=C\CC[C@@H](C)[C@H]1CC[C@@]2(C)C3=CC[C@H]4C(C)(C)[C@@H](O)CC[C@]4(C)C3=CC[C@]12C)CO [GANODEROL B]
IC50 [2]: 120 µM

CC(C)=CCC/C(C)=C/CC/C(=C/Cc1cc(O)ccc1O)C(=O)O[C@@H](CC[C@@H](C)[C@H]1CC[C@@]2(C)C3=CC[C@H]4C(C)(C)C(=O)CC[C@]4(C)C3=CC[C@]12C)[C@](C)(O)CO
IC50 [3]: 24.1 µM
IC50 [4]: 2.5 µM
IC50 [5]: 8.1 µM
IC50 [6]: 22.5 µM
IC50 (K562): 48.4 µM
IC50 (PC-3): 14.4 µM

CC(C)=CCC/C(C)=C/CC/C(=C/Cc1cc(O)ccc1O)C(=O)OC[C@@](C)(O)[C@@H](O)CC[C@@H](C)[C@H]1CC[C@@]2(C)C3=C(CC[C@]12C)[C@@]1(C)CCC(=O)C(C)(C)[C@@H]1CC3=O
IC50 [3]: > 100 µM
IC50 [4]: 5.9 µM
IC50 [5]: 9.3 µM
IC50 [6]: 18.5 µM
IC50 (K562): 10.7 µM
IC50 (PC-3): 10.8 µM
